The target of experiment [1] is T1, di-Zn-NDM-1 (Klebsiella pneumoniae, UniProt C7C422). The experiment in a line: 1H-15N TROSY-HSQC and 19F NMR titration of di-Zn-NDM-1 with inhibitors. The class given is binding. The note with it: di-Zn-NDM-1, 298 K.
Experiment [2] deals with T2, apo-NDM-1 (Klebsiella pneumoniae, UniProt C7C422). The experiment in a line: 1H-15N TROSY-HSQC and 19F NMR titration of apo-NDM-1 with inhibitors. The format is binding. To be noted: apo-NDM-1, 298 K.
Experiment [3] concerns the target T1, di-Zn-NDM-1. The experiment in a line: 19F NMR titration, dissociation constant with di-Zn-NDM-1. The class given is binding. The method in brief:
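NDM-1 (residues 36−270) carrying a C-terminal His6 tag, expressed in E. coli BL21 (DE3) and purified by Ni2+-affinity and size-exclusion chromatography. di-Zn protein, 0.1−0.3 mM, titrated with test compound at ratios chosen so the protein was mostly bound. 19F spectra recorded at each ratio. Kd derived from titration of the residue Y229 signal.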

Experiment [4] concerns the target T2, apo-NDM-1. The experiment in a line: Thermal stability by circular dichroism, apo-NDM-1. To be noted: CD, ellipticity at 208 nm; apo-NDM-1 alone 46.1 °C. For orientation: CD spectra are sensitive to the conformation of chiral molecules.
In experiment [5] the target is T1, di-Zn-NDM-1. The experiment in a line: Thermal stability by circular dichroism, di-Zn-NDM-1.

T2 sequence (C7C422 36-270): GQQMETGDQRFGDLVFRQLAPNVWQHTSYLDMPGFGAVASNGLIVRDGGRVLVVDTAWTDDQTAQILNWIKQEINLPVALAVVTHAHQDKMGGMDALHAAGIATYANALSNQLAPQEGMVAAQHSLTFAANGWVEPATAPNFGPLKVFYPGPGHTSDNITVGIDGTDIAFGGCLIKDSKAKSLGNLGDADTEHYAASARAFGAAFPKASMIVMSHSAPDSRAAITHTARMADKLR
T1 sequence (C7C422 36-270): as above

Turning to `CC(CS)C(=O)O` (stereo not drawn) [3-mercaptoisobutyric acid], the figures for the “changes of 1H-15N TROSY-HSQC / 19F spectra upon titration” value on di-Zn-NDM-1 [1] and at apo-NDM-1 [2] were “large chemical shift changes” and “No changes”, respectively.
For orientation: Kd means the equilibrium constant for the complex coming apart. A high value points to a looser complex. On to `O[C@@H](CS)[C@@H](O)CS` (racemic) [DTT, dithiothreitol], for which the “changes of 1H-15N TROSY-HSQC / 19F spectra upon titration” value at di-Zn-NDM-1 [1] is “large chemical shift changes”; at apo-NDM-1 [2], “No changes”. The molecule also registered a Kd on di-Zn-NDM-1 [3] of 30 µM.
In the case of `c1ccc(CN(Cc2ccccn2)Cc2ccccn2)nc1` [TPA, tris-picolylamine], the “changes of 1H-15N TROSY-HSQC / 19F spectra upon titration” value on di-Zn-NDM-1 [1] was “significant changes”; at apo-NDM-1 [2], “only minute chemical shift changes”.
With colloidal bismuth subcitrate [CBS], the “changes of 1H-15N TROSY-HSQC / 19F spectra upon titration” value is given as “no changes” at di-Zn-NDM-1 [1] and “shifted significantly” at apo-NDM-1 [2].
Turning to `c1cnc2c(c1)ccc1cccnc12` [phenanthroline], the “changes of 1H-15N TROSY-HSQC / 19F spectra upon titration” value at di-Zn-NDM-1 [1] is “significant changes”; at apo-NDM-1 [2], “only minute chemical shift changes”.
`O=C(O)c1cc[c]([Hg][Cl])cc1` [chloromercuribenzoic acid, 4-chloromercuribenzoic acid]: the “changes of 1H-15N TROSY-HSQC / 19F spectra upon titration” value on di-Zn-NDM-1 [1] and on apo-NDM-1 [2] was “almost all of the cross-peaks in the 2D TROSY-HSQC spectra disappear” in each case.
Consider `O=C(O)c1cccc(C(=O)O)n1` [dipicolinic acid], for which the “changes of 1H-15N TROSY-HSQC / 19F spectra upon titration” value is “significant changes” on di-Zn-NDM-1 [1] and “only minute chemical shift changes” at apo-NDM-1 [2].
For `OCC(S)CS` (stereo not drawn) [2,3-dimercapto-1-propanol], the “changes of 1H-15N TROSY-HSQC / 19F spectra upon titration” value on di-Zn-NDM-1 [1] is “large chemical shift changes”; at apo-NDM-1 [2], “No changes”. At di-Zn-NDM-1 [3], this molecule returned a Kd of 712 µM.
For the molecule `N[C@@H](C(=O)N[C@@H]1C(=O)N2C(C(=O)O)=C(Cl)CS[C@H]12)c1ccccc1` [cefaclor], the “changes of 1H-15N TROSY-HSQC / 19F spectra upon titration” value on di-Zn-NDM-1 [1] and on apo-NDM-1 [2] was “almost all of the cross-peaks in the 2D TROSY-HSQC spectra disappear” in each case.
Turning to `O=C(O)CNC(=O)C(CS)Cc1ccccc1` (stereo not drawn) [thiorphan], the entries for the “changes of 1H-15N TROSY-HSQC / 19F spectra upon titration” value on di-Zn-NDM-1 [1] and on apo-NDM-1 [2] were “large chemical shift changes” and “No changes”, respectively.
In the case of `O=c1c2ccccc2[se]n1-c1ccccc1` [ebselen], the “changes of 1H-15N TROSY-HSQC / 19F spectra upon titration” value at di-Zn-NDM-1 [1] and at apo-NDM-1 [2] was “almost all of the cross-peaks in the 2D TROSY-HSQC spectra disappear” in each case. In addition, on apo-NDM-1 [4], the “Tm of ebselen-bound apo-NDM-1” value is 46.1 °C. In addition, at di-Zn-NDM-1 [5] (CD, ellipticity at 208 nm, di-Zn-NDM-1 alone 53.9 °C), the “Tm of ebselen-bound di-Zn-NDM-1” value stood at 48.4 °C. Moreover, the “Tm lower than that of di-Zn-NDM-1” value at di-Zn-NDM-1 [5] (ebselen-bound di-Zn-NDM-1 vs di-Zn-NDM-1) is “about 5.5 °C”.
Take `CC(S)C(=O)NCC(=O)O` (stereo not drawn) [tiopronin]: the “changes of 1H-15N TROSY-HSQC / 19F spectra upon titration” value at di-Zn-NDM-1 [1] is “large chemical shift changes”; at apo-NDM-1 [2], “No changes”. The molecule also yielded a Kd at di-Zn-NDM-1 [3] of 121 µM.

For the origin of these results see paper PMC10052233 (JACS Au, 2023).
